A selection: hits, their analogues and other compounds. The true share with any hit is near 1.5%.
APJ antag – APJ receptor antagonism. inhibition, % at 20 µM. CHO-K1 APJ beta-arrestin complementation, luminescence. 330,000 compounds, 0.32% hits;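 active means inhibition above about 40% at 20 µM, limit read from the data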;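 further: cells challenged with 10 nM apelin-13 agonist together with compound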
CCR6 antag – CCR6 (human) receptor antagonism | AID 493098 | inhibition, % at 20 µM | 340,000 compounds, 0.49% hits | CHO-K1 CCR6 PathHunter beta-arrestin, luminescence, CCL20-stimulated;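 active means compounds whose inhibition of the agonist-driven luminescence signal at 20 µM reaches about 50%, limit read from the data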;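 further: cells stimulated with CCL20 at 14 nM final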
EBI2 block – EBI2 (human) antagonism; P32249; EBI2 beta-arrestin recruitment, luminescence, 7a,25-OHC stimulated; inhibition, % at 5 µM; 360,000 compounds, 0.81% hits; AID 651636; in the data active means inhibition above about 38%;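 further: enzyme fragment complementation signal reports receptor beta-arrestin coupling in cells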
CXCR6 inh – CXCR6 (human) receptor inhibition. CHO-K1 PathHunter CXCR6 beta-arrestin, luminescence. inhibition, % at 20 µM. 360,000 compounds, 0.36% hits; in the data active means inhibition above about 34%, passing the limit was not always enough;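 further: antagonist mode with CXCL16 agonist at 10 nM final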
Target sequence (O00574 whole entry, looked up): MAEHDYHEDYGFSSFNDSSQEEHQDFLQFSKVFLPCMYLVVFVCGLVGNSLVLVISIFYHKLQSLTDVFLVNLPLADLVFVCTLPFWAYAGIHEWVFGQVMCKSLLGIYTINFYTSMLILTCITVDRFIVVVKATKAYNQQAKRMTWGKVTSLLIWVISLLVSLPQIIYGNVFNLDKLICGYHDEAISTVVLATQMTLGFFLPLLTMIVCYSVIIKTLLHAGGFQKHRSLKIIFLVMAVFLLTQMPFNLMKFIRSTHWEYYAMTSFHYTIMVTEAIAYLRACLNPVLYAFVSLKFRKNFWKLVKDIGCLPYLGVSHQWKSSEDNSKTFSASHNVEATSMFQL
APJ ag – agonists of human APJ apelin receptor; 330,000 compounds, 0.11% hits; CHO-K1 APJ PathHunter beta-arrestin, luminescence; 0% DMSO wells, 100% apelin; P35414; activation, % at 20 µM; AID 2520;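 active means activation more than six SD over the plate average, tested at 20 µM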
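Material: CHO-K1 APJ beta-arrestin complementation cell line; Input: cell density 1000 per well; Incubation: compound stimulation 90 min at 25 °C, detection 60 min; Signal: luminescence from split beta-galactosidase complementation, Galacton Star/Emerald II substrate; Controls: DMSO-only wells as negative, 10 nM Apelin-13 as positive control.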
APJ ag conf – APJ receptor agonism confirmation | shares compounds with APJ ag | 310 compounds, 10% hits | activation, % at 20 µM | CHO-K1 APJ PathHunter beta-arrestin, luminescence;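 active means activation above 40%, taking the highest of four retests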
APJ antag conf – APJ receptor antagonism confirmation; 950 compounds, 66% hits; AID 2766; APJ beta-arrestin recruitment, luminescence, antagonist mode; inhibition, % at 20 µM; shares compounds with APJ antag; in the data active means inhibition above about 50%
Each line names hits and unclear results; the compound was inactive in the other large screens (follow-up assays come after a bar, where shown).

COc1ccc(N=Cc2c(O)n(Cc3cccs3)c(=O)[nH]c2=O)cc1	none
COC(=O)[C@@H]1[C@@H](C(=O)OC)C2(c3ccccc3-c3ccccc32)N(c2ccc(Cl)cc2)N1C#N	EBI2 block 45
CN1C2CCC1/C(=C/c1ccccn1)C(=O)/C2=C\c1ccccn1	CXCR6 inh 38 (no result: APJ antag, APJ ag)
O=C(CN1CCCCC1)c1cccc(Br)c1	CCR6 antag 68
CCOC(=O)c1sc(/N=C/c2c(O)n(-c3cccc(C)c3)c(=O)[nH]c2=O)c(C#N)c1C	none
CCCCn1nnnc1C(CCc1ccccc1)N1CCC2(CC1)C(=O)NCN2c1ccccc1 (centres undefined)	none (no result: APJ antag, CCR6 antag, APJ ag)
CC(=O)O/C(=C1\CC2C3CC=C4CC(OC(C)=O)CCC4(C)C3CCC2(C)C1=O)C(F)(F)F (centres undefined)	CCR6 antag 83, CXCR6 inh 62 (no result: APJ antag, APJ ag)
CCCCn1c(NC(=O)c2ccc(Br)o2)c(C(=O)OCC)c2nc3ccccc3nc21	APJ antag 63
C#CC[N+]1(C)[C@@H]2CC(OC(=O)C(CO)c3ccccc3)C[C@H]1C(O)C2 (some centres undefined)	none
CCC1CCCCN1CC(=O)c1ccc(OC(F)F)cc1 (centres undefined)	APJ antag 44 | APJ antag conf 52
CCOc1cc2[nH]c(=S)n(CCCC(=O)N3CCC4(CC3)OCCO4)c(=O)c2cc1OCC	APJ ag 35 | APJ ag conf inactive
O=C1/C(=C/c2ccccc2)C[C@@]2(O)[C@H]3Cc4ccc(O)c5c4[C@@]2(CCN3CC2CC2)C1O5 (some centres undefined)	APJ antag 56, CCR6 antag 80, EBI2 block 55, CXCR6 inh 58 | APJ antag conf 93
C[C@@H]1NCCc2cc(O)c(O)cc21	none
CC1([N+](=O)[O-])COP(=O)(NCc2cccnc2)OC1 (centres undefined)	none (no result: APJ antag, APJ ag)
Cc1ccc(N2C(=O)NC(=O)/C(=C/c3cnn(-c4ccc(C)cc4)c3)C2=O)cc1	CXCR6 inh 43
Cc1ccc(N2C(=O)NC(=O)/C(=C/C=C/c3ccco3)C2=O)cc1	CCR6 antag 53, EBI2 block 45
CC(=O)O[C@H]1CC[C@@]2(C)C(=CC[C@@H]3[C@@H]2CC[C@]2(C)C(=O)CC[C@@H]32)C1	none
O=C1NC(=O)N(c2cccc(Br)c2)C(=O)/C1=C/c1ccsc1	none
COc1ccc(O)c2c(=O)c3c(OC)cc4c(c3oc12)C1C=COC1O4 (centres undefined)	EBI2 block 53
CCOP(=O)(OCC)c1cc(CC)ccc1O	none
CCc1ccc(N2C(=O)NC(=O)/C(=C\C=C\c3ccco3)C2=O)cc1	none
COC(=O)C[C@]1(C(=O)OC)CN(C#N)N(c2ccc(Cl)cc2)C12c1ccccc1-c1ccccc12	none
CCOC(=O)[C@]12Cc3cc(Cl)ccc3[C@H]1N(C1CCCCC1)C(=O)c1ccccc12	EBI2 block 76 (no result: APJ antag, CCR6 antag, APJ ag)
CN1C(=O)C(=Cc2ccc(N3CCOCC3)o2)C(=O)N(C)C1=O	none
CCCNC(=O)N1[C@H]2CC[C@@H]1C(C(=O)OC)=C(c1ccc(-c3ccccc3)c(F)c1)C2	none
CCC(=O)c1cn(Cc2ccccc2)c2ccccc12	none
COc1cccc(C2(O)CCSCC2CN(C)C)c1 (centres undefined)	none
CSc1ncc(/C=C2/C(=O)NC(=O)N(c3ccc(C)cc3)C2=O)cn1	none
CCOc1ccc(N2C(=O)/C(=C/c3ccco3)C(=O)NC2=S)cc1	CCR6 antag 79, CXCR6 inh 58
N#CC1c2ccccc2-n2nncc2CN1Cc1cc(Cl)cc(Cl)c1 (centres undefined)	EBI2 block 43 (no result: APJ antag, APJ ag)
O=C1NC(=O)N(c2ccccc2)C(=O)/C1=C\C=C\c1ccccc1	CXCR6 inh 53
CN1C(=O)C(=Cc2ccc(N3CCCCCC3)o2)C(=O)N(C)C1=S	APJ antag 47 | APJ antag conf 79
Cc1ccccc1-n1c(/C=C/c2ccccn2)nc2ccccc2c1=O	none

Screening data from PubChem.
